According to ChEMBL document CHEMBL4304822, “Mitochondrial-targeted Hsp90 C-terminal inhibitors manifest anti-proliferative activity” (Bioorg Med Chem Lett, 2019):
The source made the active and inactive calls. The calls are words filed in the database; no cut-off is given here.

Columns and labels:
[1] = system: MCF7; test: Antiproliferative activity against human MCF7 cells by MTT assay; format: functional, cell-based
[2] = system: PC-3; test: Antiproliferative activity against human PC3 cells by MTT assay; format: functional, cell-based
[3] = Drug uptake in mitochondria in human PC3 cells incubated for 24 hrs by LC/MS analysis; format: ADME; conditions: pc-3, 24 h
In short: (§1)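 PC3 cells treated for 24 h, then separated into subcellular fractions; the compound in each isolated fraction was quantified by LC-MS.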

[4] = system: SK-BR-3; test: Antiproliferative activity against human SKBR3 cells by MTT assay; format: functional, cell-based
[5] = system: HCT-116; test: Antiproliferative activity against human HCT116 cells by MTT assay; format: functional, cell-based
[6] = molecular target: T1, Heat shock protein HSP90 (Homo sapiens, UniProt P07900+P08238); test: Inhibition of HSP90 at C-terminus in human SKBR3 cells assessed as AKT protein degradation at 0.5 to 5 times antiproliferative IC50 incubated for 24 hrs by Western blot analysis; format: cell-based
[7] = molecular target: T1, Heat shock protein HSP90; test: Inhibition of HSP90 at C-terminus in human SKBR3 cells assessed as Her2 protein degradation at 0.5 to 5 times antiproliferative IC50 incubated for 24 hrs by Western blot analysis; format: cell-based
[8] = Drug uptake in cytoplasm in human PC3 cells assessed as lowered drug accumulation incubated for 24 hrs by LC/MS analysis; format: ADME, subcellular; conditions: pc-3, 24 h; in short: as §1
[9] = molecular target: T1, Heat shock protein HSP90; test: Inhibition of HSP90 at C-terminus in human SKBR3 cells assessed as induction of Raf1 protein degradation at 0.5 to 5 times antiproliferative IC50 incubated for 24 hrs by Western blot analysis; format: cell-based
[10] = molecular target: T1, Heat shock protein HSP90; test: Inhibition of HSP90 at C-terminus in human SKBR3 cells assessed as induction of CDK4 protein degradation at 0.5 to 5 times antiproliferative IC50 incubated for 24 hrs by Western blot analysis; format: cell-based
[11] = system: MCF7; test: Ratio of IC50 for N-(7-(3-(dimethylamino)propoxy)-8-methyl-2-oxo-2H-chromen-3-yl)-3',6-dimethoxybiphenyl-3-carboxamide to IC50 for test compound for antiproliferative activity against human MCF7 cells; format: functional
[12] = molecular target: T1, Heat shock protein HSP90; test: Inhibition of HSP90 […] in human SKBR3 cells assessed as induction of heat shock response by measuring increase in HSP70 protein level at 0.5 to 5 times antiproliferative IC50 incubated for 24 hrs by Western blot analysis; format: cell-based
[13] = system: MCF7; test: Ratio of IC50 for N-((1r,4r)-4-(4-(3-(dimethylamino)propoxy)phenyl)cyclohexyl)-3',6-dimethoxybiphenyl-3-carboxamide to IC50 for test compound for antiproliferative activity against human MCF7 cells; format: functional
[14] = system: MCF7; test: Ratio of IC50 for N-(4'-(3-(dimethylamino)propoxy)biphenyl-4-yl)-3',6-dimethoxybiphenyl-3-carboxamide to IC50 for test compound for antiproliferative activity against human MCF7 cells; format: functional
[15] = system: SK-BR-3; test: Ratio of IC50 for N-(4'-(3-(dimethylamino)propoxy)biphenyl-4-yl)-3',6-dimethoxybiphenyl-3-carboxamide to IC50 for test compound for antiproliferative activity against human SKBR3 cells; format: functional

Row | Compound | IC50 [1] | IC50 [2] | Drug uptake [3] | IC50 [4] | IC50 [5] | inhibition [6] | inhibition [7] | Drug uptake [8] | inhibition [9] | inhibition [10] | Ratio IC50 [11] | Activity [12] | Ratio IC50 [13] | Ratio IC50 [14] | Ratio IC50 [15]
1 | COc1cccc(-c2cc(C(=O)Nc3cc4ccc(OCCCN(C)C)c(C)c4oc3=O)ccc2OC)c1 | 1800 nM | 1010 nM | Active | 850 nM | 830 nM |  |  |  |  |  |  |  |  |  | 
2 | COc1cccc(-c2cc(C(=O)N[C@H]3CC[C@H](c4ccc(OCCCN(C)C)cc4)CC3)ccc2OC)c1 | 340 nM |  | Active | 250 nM |  |  |  |  |  |  |  |  |  |  | 
3 | COc1cccc(-c2cc(C(=O)Nc3ccc(-c4ccc(OCCCN(C)C)cc4)cc3)ccc2OC)c1 | 2140 nM | 3530 nM | Active | 2030 nM | 1490 nM |  |  |  |  |  |  |  |  |  | 

Continued, in another order:

Row | IC50 [1] | IC50 [2] | Drug uptake [3] | IC50 [4] | IC50 [5] | inhibition [6] | inhibition [7] | Drug uptake [8] | inhibition [9] | inhibition [10] | Compound | Ratio IC50 [11] | Activity [12] | Ratio IC50 [13] | Ratio IC50 [14] | Ratio IC50 [15]
4 | 800 nM | 1940 nM | Active | 310 nM | 640 nM | inactive | inactive | Active | Active | Active | COc1cccc(-c2cc(C(=O)Nc3cc4ccc(OCCC[P+](c5ccccc5)(c5ccccc5)c5ccccc5)c(C)c4oc3=O)ccc2OC)c1.[Br-] | 2 | Non-Toxic |  |  | 
5 | 170 nM | 1560 nM | Active | 230 nM | 380 nM | inactive | inactive | Active | Active |  | COc1cccc(-c2cc(C(=O)N[C@H]3CC[C@H](c4ccc(OCCC[P+](c5ccccc5)(c5ccccc5)c5ccccc5)cc4)CC3)ccc2OC)c1.[Br-] |  | Non-Toxic | 2 |  | 
6 | 930 nM | 2940 nM | Active | 210 nM | 450 nM | inactive | inactive | Active | Active | Active | COc1cccc(-c2cc(C(=O)Nc3ccc(-c4ccc(OCCC[P+](c5ccccc5)(c5ccccc5)c5ccccc5)cc4)cc3)ccc2OC)c1.[Br-] |  | Non-Toxic |  | 2 | 10
